Experimental data: ChEMBL document CHEMBL2021780, “Antineoplastic agents. 548. Synthesis of iodo- and diiodocombstatin phosphate prodrugs” (J Nat Prod, 2012)
≈ marks a conversion by molar mass, not a printed value.

How the values were obtained:
[1] = system: DU-145; assay: Growth inhibition of human DU145 cells after 48 hrs by sulforhodamine B assay; assay type: functional; conditions: DU-145, 48 h
How it was run: (§1)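 NCI sulforhodamine B assay. Cells were seeded in 5% FBS/RPMI-1640 and incubated 24 h. Serial compound dilutions were then added for 48 h. Cells were fixed with trichloroacetic acid, stained with SRB and read by microplate reader. GI50 is the concentration giving 50% reduction in net protein increase, calculated from optical density data.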

[2] = system: KM-20L2; assay: Growth inhibition of human KM20L2 cells after 48 hrs by sulforhodamine B assay; assay type: functional; conditions: KM-20L2, 48 h; how it was run: as §1
[3] = system: P388; assay: Growth inhibition of mouse P388 cells after 48 hrs by Z1 Beckman/Coulter particle counter analysis; assay type: functional; conditions: P388, 48 h, read-out: ED50 (the source's name)
How it was run: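 Mouse P388 leukemia cells were incubated 24 h in 10% horse serum/Fisher medium, then exposed 48 h to serial compound dilutions. ED50 was calculated from cell counts on a Coulter Z1 particle counter.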

[4] = system: Neisseria gonorrhoeae; assay: Antibacterial activity against Neisseria gonorrhoeae ATCC 49226 by broth microdilution method; assay type: functional
How it was run: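 Broth microdilution followed NCCLS standard methods. Compounds were reconstituted in sterile DMSO and diluted in the appropriate medium immediately before testing. MIC was taken as the lowest concentration giving no visible growth (optically clear). Assays were repeated on separate days.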

[5] = system: NCI-H460; assay: Growth inhibition of human NCI-H460 cells after 48 hrs by sulforhodamine B assay; assay type: functional; conditions: NCI-H460, 48 h; how it was run: as §1
[6] = system: BXPC-3; assay: Growth inhibition of human BxPC3 cells after 48 hrs by sulforhodamine B assay; assay type: functional; conditions: BXPC-3, 48 h; how it was run: as §1
[7] = system: MCF7; assay: Growth inhibition of human MCF7 cells after 48 hrs by sulforhodamine B assay; assay type: functional; conditions: MCF7, 48 h; how it was run: as §1
[8] = system: SF-268; assay: Growth inhibition of human SF268 cells after 48 hrs by sulforhodamine B assay; assay type: functional; conditions: SF-268, 48 h; how it was run: as §1
[9] = Solubility of the compound in water; assay type: physicochemical
How it was run: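 Solubility expressed as amount dissolving in 1 mL H₂O at 25 °C.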

Compound	GI50 [1] [µg/mL]	GI50 [2] [µg/mL]	EC50 [3] [µg/mL]	MIC [4] [µg/mL]	GI50 [5] [µg/mL]	GI50 [6] [µg/mL]	GI50 [7] [µg/mL]	GI50 [8] [µg/mL]	solubility ([9]; buffer)	solubility ([9]; water, read-out: solubility) [µg/mL]
C1CCNCC1.C1CCNCC1.COc1ccc(/C=C\c2cc(I)c(OC)c(I)c2)cc1OP(=O)(O)O	0.025	> 1	0.011	< 0.5	0.025	0.33	0.07	0.041		
COc1ccc(/C=C\c2cc(O)c(OC)c(OC)c2)cc1O	0.0043 (≈ 0.0142 µM)	1.2 (≈ 3.97 µM)	0.26 (≈ 0.86 µM)		0.19 (≈ 0.628 µM)	2.3 (≈ 7.61 µM)	0.49 (≈ 1.62 µM)	0.0083 (≈ 0.0275 µM)		
COc1ccc(/C=C\c2cc(I)c(OC)c(I)c2)cc1OP(=O)(O)O.OCN(CO)CO.OCN(CO)CO	0.021	0.94	0.026	< 0.5	0.025	0.33	0.047	0.04		
C1COCCN1.C1COCCN1.COc1ccc(/C=C\c2cc(I)c(OC)c(OC)c2)cc1OP(=O)(O)O	0.0026	0.24	0.0032	16	0.0036	0.21	0.0047	0.0037		
COc1ccc(/C=C\c2cc(I)c(OC)c(OC)c2)cc1OP(=O)([O-])[O-].[Li+].[Li+]	0.0043		0.017		0.0039	0.49	0.0038	0.004	>= 2.4 mg/ml	
C1CCNCC1.C1CCNCC1.COc1ccc(/C=C\c2cc(I)c(OC)c(OC)c2)cc1OP(=O)(O)O	0.0029	0.51	0.0026		0.0036	0.32	0.0065	0.0044		≥ 4000
C1COCCN1.C1COCCN1.COc1ccc(/C=C\c2cc(I)c(OC)c(I)c2)cc1OP(=O)(O)O	0.028	> 1	0.014	< 0.5	0.033	0.35	0.066	0.054		
COc1ccc(/C=C/c2cc(I)c(OC)c(I)c2)cc1O	5.8 (≈ 11.4 µM)	> 10	> 10		3.4 (≈ 6.69 µM)	3 (≈ 5.9 µM)	0.94 (≈ 1.85 µM)	3.3 (≈ 6.49 µM)		
COC(=O)[C@@H](N)Cc1c[nH]c2ccccc12.COC(=O)[C@@H](N)Cc1c[nH]c2ccccc12.COc1ccc(/C=C\c2cc(I)c(OC)c(I)c2)cc1OP(=O)(O)O	0.026	> 1	0.017	< 0.5	0.033	0.37	0.22	0.086		
COc1ccc(/C=C\c2cc(F)c(OC)c(OC)c2)cc1O [FLUORCOMBSTATIN]	0.0019 (≈ 0.00624 µM)	> 1	0.002 (≈ 0.00657 µM)		0.0032 (≈ 0.0105 µM)		0.0027 (≈ 0.00887 µM)	0.0016 (≈ 0.00526 µM)		
COC(=O)CN.COC(=O)CN.COc1ccc(/C=C\c2cc(I)c(OC)c(I)c2)cc1OP(=O)(O)O	0.023	> 1	0.011	< 0.5	0.03	0.36	0.1	0.054		
COc1ccc(/C=C/c2cc(I)c(OC)c(OC)c2)cc1O [DIIODOCOMBSTATIN]	0.27 (≈ 0.655 µM)	1.7 (≈ 4.12 µM)	0.189 (≈ 0.458 µM)		0.21 (≈ 0.509 µM)	2.7 (≈ 6.55 µM)	0.18 (≈ 0.437 µM)	0.55 (≈ 1.33 µM)		
COC(=O)[C@@H](N)Cc1c[nH]c2ccccc12.COC(=O)[C@@H](N)Cc1c[nH]c2ccccc12.COc1ccc(/C=C\c2cc(I)c(OC)c(OC)c2)cc1OP(=O)(O)O	0.003	0.59	0.0022	4	0.0034	0.26	0.035	0.0097		
COc1ccc(/C=C\c2cc(I)c(OC)c(OC)c2)cc1OP(=O)(O)O.OCN(CO)CO.OCN(CO)CO	0.0047	0.4	0.0029	32	0.004	0.37	0.0048	0.0043		
